Bioassay records as filed in PubChem.
Only some compounds are listed: those with a hit (about 1.8% of all), similar ones and a draw of the others.
M5 antag – CHRM5 antagonism in calcium assay; CHO-hM5 cells, Fluo-8 calcium fluorescence, ACh EC80; hit rate 0.59% among 360,000; inhibition, % at 3 µM; P08912;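 active = inhibition above a per-plate cutoff, the mean of that plate's test compounds plus 3 SD, cut at about 27% in these data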
CHRM4 PAM – potentiates acetylcholine response at human M4 receptor | CHO-K1 hM4/Gqi5, Fluo-8 calcium fluorescence, ACh EC20; 0% = ACh EC20, 100% = maximal ACh | P08173 | hit rate 0.4% among 360,000 | activation, % at 3 µM;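 active = activation above its plate's cutoff, the mean activation of sample wells plus 3 SD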
Target sequence (P08173 whole entry, looked up): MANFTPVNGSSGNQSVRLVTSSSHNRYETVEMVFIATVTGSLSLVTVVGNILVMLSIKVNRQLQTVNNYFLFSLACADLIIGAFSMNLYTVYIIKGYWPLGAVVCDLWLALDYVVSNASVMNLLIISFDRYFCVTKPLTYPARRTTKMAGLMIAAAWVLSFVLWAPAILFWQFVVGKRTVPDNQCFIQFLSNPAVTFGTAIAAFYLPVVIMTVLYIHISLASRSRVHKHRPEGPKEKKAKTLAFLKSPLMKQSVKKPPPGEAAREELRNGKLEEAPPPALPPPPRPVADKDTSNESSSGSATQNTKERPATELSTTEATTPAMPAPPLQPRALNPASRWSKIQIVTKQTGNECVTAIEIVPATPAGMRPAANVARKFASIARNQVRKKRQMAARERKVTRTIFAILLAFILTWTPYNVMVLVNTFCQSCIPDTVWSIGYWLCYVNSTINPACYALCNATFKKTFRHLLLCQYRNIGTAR
M5 ag – CHRM5 agonism in calcium assay; P08912; CHO-K1 hM5 cells, Fluo-8 calcium fluorescence; 0% DMSO wells, 100% maximal acetylcholine response; activation, % at 3 µM; hit rate 0.19% among 360,000;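 active = activation above the run's mean over test compounds plus 3 SD, cut at about 23% in these data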;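 also: signal is peak over basal fluorescence ratio across the kinetic read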
M4 antag – antagonists of human muscarinic M4 receptor (CHRM4) | hit rate 0.73% among 360,000 | inhibition, % at 3 µM | P08173 | CHO-hM4 cells, ACh EC80, Fluo-8 calcium fluorescence;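 active = inhibition above its plate's cutoff, the mean inhibition of sample wells plus 3 SD, cut at about 27% in these data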
M5 PAM – potentiates acetylcholine response at human M5 receptor; activation, % at 3 µM; hit rate 0.3% among 360,000; P08912; CHO-K1 hM5, Fluo-8 calcium, ACh EC20 PAM; 0% = ACh EC20, 100% = ACh EC100;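 active = activation above the run cutoff, the mean activation of all test compounds plus 3 SD, cut at about 18% in these data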
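system = human M5 receptor in CHO-K1 cells | compound = one concentration, 3 µM final (nominal) | schedule = Post-acetylcholine fluorescence recording 140 s | signal = Fluo-8 calcium dye fluorescence, kinetic read | benchmarks = low control EC20 acetylcholine (0%), high control EC100 acetylcholine (100%) | repeats = singlicate, one well per test compound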
CHRM4 agonist – agonists of human muscarinic M4 receptor (CHRM4). P08173. CHO-K1 hM4/Gqi5, Fluo-8 calcium fluorescence; vehicle 0%, full acetylcholine response 100%. activation, % at 3 µM. hit rate 0.14% among 360,000. AID 624127;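 active = activation above the run mean over all test wells plus 3 SD, cut at about 32% in these data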;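 also: peak over basal fluorescence ratio per well then scaled between controls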
Hits are given with their value; n = inactive.

SMILES	M5 antag	CHRM4 PAM	M5 ag	M4 antag	M5 PAM	CHRM4 agonist
Fc1ccc(-n2nnnc2-c2cnc(-c3cccs3)nc2C(F)(F)F)cc1	47	n	n	48	n	n
COc1ccc(OC)c(S(=O)(=O)N/N=C(/C)c2ccc3c(c2)OCO3)c1	n	n	n	n	n	n
Cc1cnc(NC(=O)CSc2nnc(-c3ccncc3)n2C2CCCCC2)s1	n	33.4	n	n	n	n
CC(C)(CNC(=O)Cc1ccc(Br)cc1)N1CCOCC1	n	n	n	n	n	n
CN1CCN(C(=S)NC(=O)c2ccc(Cl)cc2)CC1	n	22.7	n	n	n	n
Cn1c(-c2ccc3c(c2)OCO3)cnc1NCc1ccc(Cl)cc1	n	n	n	n	n	n
COc1ccccc1OC(=O)CCN1c2ccccc2Sc2ccccc21	n	n	n	n	n	n
CCOC1=C2[C@@H](CN(S(=O)(=O)c3ccccc3C)[C@H]2c2ccc(Cl)cc2)[C@H]2C(=O)N(c3ccccc3)C(=O)[C@H]2C1	n	n	n	n	n	n
COC(=O)c1cc(NC(=O)Nc2ccccc2)ccc1Cl	31	n	n	n	n	n
CN(C)c1ccc(/C=C/c2ccc3c4ccccc4ccc3[n+]2-c2ccccc2)cc1	43	n	n	40	n	n
COc1ccc(CC(=O)Nc2nc(-c3ccc(OC)c(OC)c3)cs2)cc1OC	n	n	23	n	n	n
COc1ccc(-c2nnc(N3CCOCC3)c3ccccc23)cc1	n	n	n	n	n	n
O=C(N=C1SC2CS(=O)(=O)CC2N1c1ccc(F)c(Cl)c1)C1CCCO1 (stereo not given)	n	n	n	n	n	n
COc1ccc(-c2nnc(OC)c3ccccc23)cc1	n	n	n	35	n	n
O=C(COC(=O)c1ccc(Br)cc1)NC(=O)NCc1ccccc1	n	n	n	n	n	n
CC1CC(CN)CC(CO)C1 (stereo not given)	n	n	n	n	n	n
Cc1nc2nc(-c3ccccc3)cn2nc1C	n	18	n	n	n	n
Cc1ccc(C(=O)OCC(=O)Nc2cccc(S(=O)(=O)N3CCCCC3)c2)s1	n	n	n	n	n	n
CCCCCCCCCn1ccc(=N)cc1	n	n	n	30.3	n	n
O=C(NCCc1ccccn1)c1ccc(OC2CCN(Cc3ccccn3)CC2)cc1	n	n	n	n	n	n
CSCCC(NC(=O)c1ccccc1Br)C(=O)NNC(=O)c1ccco1 (stereo not given)	n	n	n	n	n	n
CCOc1ccc(CCNC(=O)CCS(=O)(=O)c2ccc(Cl)cc2)cc1OCC	n	n	n	n	n	n
Cc1ccc(C(=O)NC(C)c2ccc(F)cc2)cc1 (stereo not given)	n	n	n	n	n	n
CC(C)c1ccc(C2NC(=S)NC3=C2C(=O)CCC3)cc1 (stereo not given)	n	n	n	27	n	n
O=C(N/N=C/C(Br)=C/c1ccccc1)c1cccs1	n	n	n	n	n	n
SMILES	M5 antag	CHRM4 PAM	M5 ag	M4 antag	M5 PAM	CHRM4 agonist
Cc1ccc(CNc2ncc(-c3ccc4c(c3)OCO4)n2C)cc1	n	n	n	28	n	n
COc1ccc(OC)c(/C=C2\NC(=O)NC2=O)c1	n	n	n	n	n	n
CCCc1ncc(C(O)(c2ccccc2)c2ccc(C)cc2)n1C (stereo not given)	73	n	n	50	n	n
CC(C)Cn1c(N)c(C(=O)COC(=O)Cc2cccs2)c(=O)n(C)c1=O	32	n	n	n	n	n
CC(C)CCN1CC(C(=O)NCc2ccc(F)cc2)CC1=O (stereo not given)	n	n	n	n	n	n
Cc1onc(-c2ccccc2Cl)c1C(=O)N1CCOC12CCCCC2	n	19.0	n	n	n	n
O=C(NC(=S)NNC(=O)c1ccccc1O)c1ccccc1	n	n	n	n	n	n
COc1cc(CN2CCN(C(c3ccccc3)c3ccccc3)CC2)cc(OC)c1OC	n	n	n	45	n	n
Cc1ccc(NC(=O)c2cc(NC(=O)c3ccco3)ccc2N2CCOCC2)cc1	n	n	n	n	n	n
COc1cc(-c2nc3ccccn3c2NCc2ccccc2)ccc1SC1CCCCC1	n	n	n	27	n	n
O=C(CNC(=O)c1cnccn1)Nc1ccc(F)c(F)c1F	n	n	n	n	21.5	n
O=C(C[C@@H]1C/C=C/CC[C@H](Cc2ccc(F)cc2)C(=O)OCCNC1=O)N[C@H](CO)Cc1ccccc1	n	n	n	n	n	n
O=c1[nH]c(COc2ccc(Cl)cc2Br)nc2ccccc12	n	n	n	n	n	n
CC(C)(C)N(Cc1cc2ccccc2[nH]c1=O)C(=O)C1CCCCC1	79	n	n	n	n	n
CCOc1ccc(C(=O)Nc2ccc(N3CCN(C(C)=O)CC3)cc2)cc1[N+](=O)[O-]	n	n	n	n	n	n
C=CCC[C@@H](Cc1ccc(F)cc1)C(=O)OC[C@@H]1CCCN1C(=O)[C@H](CC=C)CC(=O)N[C@H](CO)Cc1ccccc1	n	n	n	n	n	n
COc1ccc(C2=Cc3ccc(OC(C)=O)cc3OC2)cc1	n	n	n	n	n	n
Cc1ccc(Cn2cc(CN3CC(N4CCN(CCO)CC4)CS3(=O)=O)nn2)cc1 (stereo not given)	n	n	n	n	n	n
COC(=O)CCCCC1SCC2NC(=O)NC21 (stereo not given)	n	n	n	n	23.2	n
COc1ccc(-c2sc3cc4c(cc3c2C#Cc2ccc(N)cc2)OCO4)cc1	n	n	26.5	n	n	n
Cc1cccc(CN2C(=O)/C(=C\c3ccc(C(=O)NCCN4CCOCC4)cc3)Sc3ccccc32)c1	31.5	n	n	n	n	n
CCN(C(=O)COC(=O)c1oc2ccc(OC)cc2c1C)C1CCS(=O)(=O)C1 (stereo not given)	n	n	n	n	n	n
COc1ccc(-c2c[n+](CC(=O)c3cccs3)c3n2CCC3)cc1	n	n	n	n	n	n
COC(=O)c1ccc(N)cc1O	n	n	n	n	22.5	n
COC(=O)c1c(C(=O)OC)c2c(-c3ccccc3)cc3cccc1n32	32	n	n	n	n	n
